Assays:
Cav2 VGCCs = details: cited from earlier work
cdk = details: cited from earlier work
cdk5 = cdk5 (Homo sapiens, UniProt Q00535); assay: kinaseseeker kinase assay; format: binding; details: 2 μM
SH-SY5Y cells [1] = details: ref Tarr et al., 2014; cited from earlier work
[2] = test system: rectifying outward current in HEK293 cells; assay: Contaminating rectifying outward current during voltage steps in patch clamp; format: cell-based; details: 50 μM; mean ± SEM, n = 7; across all voltages tested
cdk2 = cdk2 (Homo sapiens, UniProt P24941); assay: kinaseseeker kinase assay; format: binding; details: 2 μM
Method in brief: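 Cell-free luminescent probe-displacement binding assay in rabbit reticulocyte lysate. Compound (2 μM) or DMSO control was incubated 30 min at room temperature, then 1 h with a kinase-specific probe. Luminescence was read, and values expressed as percent kinase activity remaining.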

SH-SY5Y cells [3] = assay: MTS-based cell survival assay; design: species or system human
Cav2.1 VGCC = assay: Whole-cell perforated patch clamp of Cav2.1 current; format: cell-based
[4] = ref Liang et al., 2012, Tarr et al., 2013

Sequence of cdk5 (Q00535 whole entry, species assumed): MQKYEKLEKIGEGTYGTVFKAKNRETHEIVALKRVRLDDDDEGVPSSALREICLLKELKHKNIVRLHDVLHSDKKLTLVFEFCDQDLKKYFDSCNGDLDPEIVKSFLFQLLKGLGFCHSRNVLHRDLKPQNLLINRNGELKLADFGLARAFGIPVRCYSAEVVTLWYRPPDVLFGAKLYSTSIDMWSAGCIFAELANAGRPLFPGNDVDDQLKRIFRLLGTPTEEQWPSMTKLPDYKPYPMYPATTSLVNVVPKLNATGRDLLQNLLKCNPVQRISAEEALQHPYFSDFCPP

Compound: CCCn1cnc2c(NCc3ccc(C)s3)nc(N[C@H](CC)CO)nc21 [GV-58]
- Higher potency and efficacy for Cav2 VGCCs than (R)-roscovitine (Cav2 VGCCs; [4]): 4 fold
- Reduction in cdk activity versus the parent molecule (R)-roscovitine (cdk; [4]): greater than 20 fold
- Reduction of cdk5 activity (cdk5): 10–20%
- Decrease in cell survival at 100 μM (SH-SY5Y cells [1]): 8%
- Increase in rectifying current amplitude [2]: 70 ± 10%
- Reduction of cdk2 activity (cdk2): 0–15%
- Effect on cell survival at 50 μM (SH-SY5Y cells [3]; 50 μM, 24 h): no significant effects on cell survival
- Effect on cell survival (SH-SY5Y cells [3]; 24 h exposure, 0.1–100 μM, normalized to vehicle): little or no effect on cell survival, even up to 100 μM
- Depolarization time to 50% of maximal effects on tail current integral (Cav2.1 VGCC; 50 μM continuously present, steps to +20 mV of 1–100 msec): 2 to 4 ms
- Shift of voltage-dependence of activation curves (peak tail current) (Cav2.1 VGCC; 50 μM, 20 msec steps from −100 mV): did not show any shift
- Shift to the left of IV plots (peak current during step) (Cav2.1 VGCC; 50 μM, 20 msec steps from −100 mV, ascribed to contaminating outward current): ~10 mV
- Tail current decay (slow deactivation) time constant (Cav2.1 VGCC; 50 μM, tail current at −60 mV after 200 msec step to +60 mV): 9.16 ± 0.706 ms

Compound: CC[C@@H](CO)Nc1nc(NCc2ccccc2)c2ncn(C(C)C)c2n1 [(S)-roscovitine]
- Concentration needed for VGCC agonist activity (Cav2 VGCCs; ref Buraei and Elmslie, 2008): above 500 μM
- Lower affinity than (R)-roscovitine (VGCC agonist activity) (Cav2 VGCCs; ref Buraei and Elmslie, 2008): 20 fold
- Potency as cdk inhibitor, less than (R)-roscovitine (cdk; ref De Azevedo et al., 1997): 2 fold

Compound: CC[C@H](CO)Nc1nc(NCc2ccccc2)c2ncn(C(C)C)c2n1 [(R)-roscovitine, reference compound]
- Concentrations giving a significant decrease in cell survival (SH-SY5Y cells [3]; 24 h exposure): ≥ 10 µM
